Data: ChEMBL document CHEMBL3804829, “Two New Faces of Amifostine: Protector from DNA Damage in Normal Cells and Inhibitor of DNA Repair in Cancer Cells” (J Med Chem, 2016)
The source made the active and inactive calls.

Legend:
NHDF [1] = experiment: Protection against DNA damage in gamma irradiated human NHDF assessed as decrease in median number of gammaH2AX/53BP1 foci per nucleus at 4 mM preincubated for 15 mins followed by gamma irradiation measured after 60 mins by confocal fluorescence microscopic analysis relative to control; assay type: functional; parameters: scale not given: the % may be the effect or the level left
How it was run: (§1)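 NHDF fibroblasts or MCF7 cells, with or without 4 mM amifostine added 15 min before 1 Gy γ-irradiation. Sampled at 5, 60 and 120 min post-irradiation and fixed in paraformaldehyde to keep nuclei 3D-intact. γH2AX and 53BP1 were immunodetected and imaged by high-resolution confocal microscopy. A DSB was scored only as a γH2AX focus colocalizing with 53BP1 above a minimum size set for each time point. Read-out: median foci per nucleus.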

MCF7 [2] = experiment: Induction of DNA damage in gamma irradiated human MCF7 cells assessed as median number of […]/53BP1 foci per nucleus at 4 mM preincubated for 15 mins followed by gamma irradiation measured after 60 mins by confocal fluorescence microscopic analysis relative to control
NHDF [3] = experiment: Protection against DNA damage in gamma irradiated human NHDF assessed as decrease in double strand breakage of DNA at 4 mM preincubated for 15 mins followed by gamma irradiation measured after 5 mins by neutral comet assay; assay type: functional, cell-based
[4] = Prodrug conversion in human MCF7 cell supernatants assessed as ALP-mediated WR-1065 formation at 4 mM after 20 to 75 mins by LC-MS/MS analysis; assay type: ADME, cell-based; details: mcf7, 4000 µM
MCF7 [5] = experiment: Induction of DNA damage in gamma irradiated human MCF7 cells assessed as increase in median number of […]/53BP1 foci per nucleus at 4 mM preincubated for 15 mins followed by gamma irradiation measured after 60 to 120 mins by confocal fluorescence microscopic analysis; assay type: functional, cell-based; how it was run: as §1
[6] = Ratio of prodrug conversion in human NHDF assessed as ALP-mediated WR-1065 formation at 75 mins to prodrug conversion in human MCF7 cells assessed as ALP-mediated WR-1065 formation at 75 mins; assay type: ADME, cell-based; details: mcf7, 1.25 h
MCF7 [7] = experiment: Reduction of DNA DSB repair in gamma irradiated human MCF7 cells at 4 mM preincubated for 15 mins followed by gamma irradiation measured after 60 to 120 mins by neutral comet assay; assay type: functional, cell-based
[8] = Prodrug conversion in human NHDF cells assessed as ALP-mediated WR-1065 formation at 4 mM after 20 to 75 mins by LC-MS/MS analysis; assay type: ADME, cell-based; details: 4000 µM
NHDF [9] = experiment: Protection against DNA damage in gamma irradiated human NHDF assessed as decrease in median number of gammaH2AX/53BP1 foci per nucleus at 4 mM preincubated for 15 mins followed by gamma irradiation measured after 5 mins by confocal fluorescence microscopic analysis relative to control; assay type: functional; parameters: scale not given: the % may be the effect or the level left; how it was run: as §1
NHDF [10] = experiment: Induction of DNA DSB repair in gamma irradiated human NHDF at 4 mM preincubated for 15 mins followed by gamma irradiation measured after 60 to 120 mins by neutral comet assay; assay type: functional, cell-based
[11] = Ratio of prodrug conversion in human NHDF assessed as ALP-mediated WR-1065 formation at 20 mins to prodrug conversion in human MCF7 cells assessed as ALP-mediated WR-1065 formation at 20 mins; assay type: ADME, cell-based; details: mcf7, 20 min
NHDF [12] = experiment: Induction of DNA DSB repair in gamma irradiated human NHDF assessed as decrease in median number of […]/53BP1 foci per nucleus at 4 mM preincubated for 15 mins followed by gamma irradiation measured after 60 mins by confocal fluorescence microscopic analysis relative to 5 mins postirradiation; assay type: functional; parameters: scale not given: the % may be the effect or the level left
How it was run: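 NHDF fibroblasts, with or without 4 mM amifostine 15 min before 1 Gy γ-rays, fixed in paraformaldehyde (3D-preserved). γH2AX foci colocalizing with 53BP1 and above a size threshold set per time point were counted by high-resolution confocal microscopy. Repair efficiency was taken as the median DSBs per nucleus at 5 min minus that at 60 min post-irradiation.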

[13] = Ratio of prodrug conversion in human NHDF supernatants assessed as ALP-mediated WR-1065 formation at 75 mins to prodrug conversion in human MCF7 cell supernatants assessed as ALP-mediated WR-1065 formation at 75 mins; assay type: ADME, cell-based; details: mcf7, 1.25 h
NHDF [14] = experiment: Induction of DNA DSB repair in gamma irradiated human NHDF assessed as median number of […]/53BP1 foci per nucleus preincubated for 15 mins followed by gamma irradiation measured after 120 mins by confocal fluorescence microscopic analysis relative to control; assay type: functional, cell-based; how it was run: as §1
MCF7 [15] = experiment: Reduction of DNA DSB repair in gamma irradiated human MCF7 cells assessed as median number of […]/53BP1 foci per nucleus at 4 mM preincubated for 15 mins followed by gamma irradiation measured after 60 mins by confocal fluorescence microscopic analysis relative to control; assay type: functional; parameters: scale not given: the % may be the effect or the level left; how it was run: as §1
[16] = Ratio of prodrug conversion in human NHDF supernatants assessed as ALP-mediated WR-1065 formation at 20 mins to prodrug conversion in human MCF7 cell supernatants assessed as ALP-mediated WR-1065 formation at 20 mins; assay type: ADME, cell-based; details: mcf7, 20 min
[17] = Prodrug conversion in human MCF7 cells assessed as ALP-mediated WR-1065 formation at 4 mM after 20 to 75 mins by LC-MS/MS analysis; assay type: ADME, cell-based; details: mcf7, 4000 µM
MCF7 [18] = experiment: Drug uptake in human MCF7 cells at 4 mM after 20 to 75 mins by LC-MS/MS analysis; assay type: ADME, cell-based; details: mcf7, 4000 µM
NHDF [19] = experiment: Induction of DNA DSB repair in gamma irradiated human NHDF assessed as median number of […]/53BP1 foci per nucleus at 4 mM preincubated for 15 mins followed by gamma irradiation measured after 60 mins by confocal fluorescence microscopic analysis relative to control; assay type: functional
How it was run: (§2)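 Cells received 4 mM drug 15 min before 1 Gy γ-irradiation and were sampled at 5, 60 and 120 min post-irradiation. They were fixed in paraformaldehyde to keep nuclei in 3D and immunostained for γH2AX and 53BP1. Imaging used high-resolution confocal microscopy. A DSB was scored only where a γH2AX focus colocalized with 53BP1 and met a minimum size set separately for each time point. The read-out was median foci per nucleus against untreated irradiated cells.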

MCF7 [20] = experiment: Decrease in median number of […]/53BP1 foci per nucleus in gamma irradiated human MCF7 cells at 4 mM preincubated for 15 mins followed by gamma irradiation measured after 5 mins by confocal fluorescence microscopic analysis relative to control; assay type: functional; parameters: scale not given: the % may be the effect or the level left; how it was run: as §2
MCF7 [21] = experiment: Decrease in median number of […]/53BP1 foci per nucleus in gamma irradiated human MCF7 cells at 4 mM preincubated for 15 mins followed by gamma irradiation measured after 60 mins by confocal fluorescence microscopic analysis relative to control; assay type: functional; parameters: scale not given: the % may be the effect or the level left; how it was run: as §2
NHDF [22] = experiment: Drug uptake in human NHDF at 4 mM after 20 to 75 mins by LC-MS/MS analysis; assay type: ADME, cell-based; details: 4000 µM
MCF7 [23] = experiment: Induction of DNA damage in gamma irradiated human MCF7 cells assessed as increase in double strand breakage of DNA at 4 mM preincubated for 15 mins followed by gamma irradiation measured after 5 mins by neutral comet assay; assay type: functional, cell-based

Q: Which results are given for `NCCCNCCSP(=O)(O)O` [AMIFOSTINE]?
A: Activity (NHDF [1]): 61.9%; Activity (MCF7 [2]): 137.5%; Activity (NHDF [3]): Active; Drug metabolism [4]: metabolite_detected; Activity (MCF7 [5]): Active; Ratio [6]: 1.47; Activity (MCF7 [7]): Active; Drug metabolism [8]: metabolite_detected; Activity (NHDF [9]): 75.8%; Activity (NHDF [10]): Active; Ratio [11]: 2.56; Activity (NHDF [12]): 10%; Ratio [13]: 2.17; Activity (NHDF [14]): Active; Activity (MCF7 [15]): 20.7%; Ratio [16]: 1.62; Drug metabolism [17]: metabolite_detected

Q: For `NCCCNCCS` [WR-1065], which Drug uptake (MCF7 [18]) is on record?
A: Its Drug uptake is greater than 90%.

Q: What about the Activity (NHDF [1]) of the same compound?
A: Its Activity is 50%.

Q: What about the Activity (NHDF [3]) of the same compound?
A: The Activity was “Active”.

Q: And the Activity (NHDF [19])?
A: Its Activity is 17.7%.

Q: What about the Activity (MCF7 [20]) of the same compound?
A: The Activity was 75%.

Q: And the Activity (MCF7 [7])?
A: The Activity was “Active”.

Q: And the Activity (NHDF [9])?
A: Its Activity is 65.2%.

Q: And the Activity (MCF7 [21])?
A: The Activity was 82.9%.

Q: What about the Activity (NHDF [10]) of the same compound?
A: The Activity was “Active”.

Q: What about the Drug uptake (NHDF [22]) of the same compound?
A: Its Drug uptake is greater than 90%.

Q: And the Activity (MCF7 [23])?
A: Its Activity is “inactive”.
